Laboratory results as given in PMC3742633 (Molecular cancer therapeutics, 2013).

Legend:
[1] = system: HT29; assay: NCI 60 cell line screen, Sulforhodamine B Assay; format: cell-based; conditions: Homo sapiens, HT-29, 48 h
How it was run: (§1)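 Run through the NCI-60 screening service: human cancer cell lines exposed to test compound for 48 h. Growth read as cellular protein content by sulforhodamine B staining, and GI50 derived from this.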

[2] = system: Jurkat and H522 cells; assay: F26BP measurement in cells; format: cell-based, human; conditions: three hours exposure
How it was run: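 Cells plated at 1×10^5/well, 24 h in RPMI or DMEM (5% CO2, 37°C), then exposed to test compound for 3 h. Cells triturated, washed twice in PBS, dissolved in […] NaOH. F26BP measured by coupled enzyme reaction and normalized to BCA protein. Triplicate or quadruplicate; unpaired two-tailed t-test.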

[3] = system: SK-MEL-2; assay: NCI 60 cell line screen, Sulforhodamine B Assay; format: cell-based; conditions: Homo sapiens, SK-MEL-2, 48 h
How it was run: as §1

[4] = target: recombinant human PFKFB3 protein (Homo sapiens, UniProt Q16875); assay: Recombinant PFKFB3 kinase assay; format: biochemical
Sequence of recombinant human PFKFB3 protein (Q16875 whole entry): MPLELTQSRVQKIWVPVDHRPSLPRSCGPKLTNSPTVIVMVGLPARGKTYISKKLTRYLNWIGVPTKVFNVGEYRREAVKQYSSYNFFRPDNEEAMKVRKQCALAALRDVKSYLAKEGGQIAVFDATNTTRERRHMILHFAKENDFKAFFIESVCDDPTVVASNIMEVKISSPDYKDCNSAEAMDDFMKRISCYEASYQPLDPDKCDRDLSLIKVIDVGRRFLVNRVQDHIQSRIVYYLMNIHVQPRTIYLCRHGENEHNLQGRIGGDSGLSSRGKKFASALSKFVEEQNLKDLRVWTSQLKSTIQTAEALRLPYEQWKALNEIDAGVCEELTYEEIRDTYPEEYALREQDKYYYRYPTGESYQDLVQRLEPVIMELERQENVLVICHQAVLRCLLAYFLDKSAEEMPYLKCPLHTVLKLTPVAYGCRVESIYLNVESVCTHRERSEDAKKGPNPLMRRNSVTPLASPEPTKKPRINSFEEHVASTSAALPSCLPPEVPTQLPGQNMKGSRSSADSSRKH

[5] = system: OVCAR-4; assay: NCI 60 cell line screen, Sulforhodamine B Assay; format: cell-based; conditions: Homo sapiens, OVCAR-4, 48 h
How it was run: as §1

[6] = system: SK-MEL-5; assay: NCI 60 cell line screen, Sulforhodamine B Assay; format: cell-based; conditions: Homo sapiens, SK-MEL-5, 48 h
How it was run: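 Run through the National Cancer Institute 60 cell line screening service on its panel of 59 human cancer lines in vitro. Cytostatic/toxic effect was read as cellular protein content (sulforhodamine B) over 48 h.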

[7] = system: SF-295; assay: NCI 60 cell line screen, Sulforhodamine B Assay; format: cell-based; conditions: Homo sapiens, SF-295, 48 h
How it was run: as §1

[8] = system: LOX IMVI; assay: NCI 60 cell line screen, Sulforhodamine B Assay; format: cell-based; conditions: Homo sapiens, 48 h
How it was run: as §1

[9] = system: IGROV1; assay: NCI 60 cell line screen, Sulforhodamine B Assay; format: cell-based; conditions: Homo sapiens, IGROV-1, 48 h
How it was run: as §1

Q: Which GI50 [1] does the source give for `O=C(C=Cc1ccc2ccccc2n1)c1ccncc1` [PFK15, 1-(4-pyridinyl)-3-(2-quinolinyl)-2-propen-1-one] here?
A: Its GI50 is 2510 nM.

Q: And the “effect on F26BP” value [2]?
A: Its value is “reduced”.

Q: And the GI50 [3]?
A: Its GI50 is 6460 nM.

Q: And the IC50 [4]?
A: Its IC50 is 207 nM.

Q: What about the “fold more activity against PFKFB3 than 3PO” value ([4]; relative to 3PO) of the same compound?
A: Its value is “approximately 100 fold”.

Q: What about the GI50 [5] of the same compound?
A: The GI50 was 2340 nM.

Q: And the GI50 [6]?
A: The GI50 was 3470 nM.

Q: And the GI50 [7]?
A: Its GI50 is 13500 nM.

Q: And the GI50 [8]?
A: The GI50 was 1660 nM.

Q: And the GI50 [9]?
A: Its GI50 is 4370 nM.
